Here are results for 1 compound from ChEMBL document CHEMBL5661979, “Pharmacological inhibition of BMK1 suppresses tumor growth through promyelocytic leukemia protein” (Cancer Cell, 2010).

A value given as a limit tells only on which side of the number the result lay.

Experiment [1] deals with Ribosomal protein S6 kinase alpha-3 (Homo sapiens, UniProt P51812). The experiment can be described thus: Inhibition of RSK2 domain 2 in human HeLa cells lysate pre incubated for 15 mins followed by ATP acyl phosphate probe addition and measured after 10 mins by LC-MS/MS analysis. The experiment is classed as subcellular.
For experiment [2], the target named is MAP/microtubule affinity-regulating kinase 3 (Homo sapiens, UniProt P27448). The experiment can be described thus: Inhibition of MARK3 in human HeLa cells lysate at 50 uM pre incubated for 15 mins followed by ATP acyl phosphate probe addition and measured after 10 mins by LC-MS/MS analysis relative to control. The experiment is classed as subcellular. The conditions noted are these: time 25.0 min.

The target in experiment [3] is Dual specificity mitogen-activated protein kinase kinase 1 (Homo sapiens, UniProt Q02750). The experiment can be described thus: Inhibition of MAP2K1 in human HeLa cells lysate pre incubated for 15 mins followed by ADP acyl phosphate probe addition and measured after 10 mins by LC-MS/MS analysis. The experiment is classed as subcellular.
Experiment [4] is described as follows: Inhibition of MSK1/2 domain 1 in human HeLa cells lysate at 2 uM pre incubated for 15 mins followed by ATP acyl phosphate probe addition and measured after 10 mins by LC-MS/MS analysis relative to control. The conditions noted are these: 25 min, condition cancer.
Experiment [5] deals with Serine/threonine-protein kinase Nek1 (Homo sapiens) (UniProt Q96PY6). The experiment can be described thus: Inhibition of NEK1 in human HeLa cells lysate at 2 uM pre incubated for 15 mins followed by ATP acyl phosphate probe addition and measured after 10 mins by LC-MS/MS analysis relative to control. In kind it is subcellular. The conditions noted are these: time 25.0 min.

The target of experiment [6] is T1, Non-receptor tyrosine-protein kinase TNK1 (Homo sapiens) (UniProt Q13470).
T1 sequence (whole entry): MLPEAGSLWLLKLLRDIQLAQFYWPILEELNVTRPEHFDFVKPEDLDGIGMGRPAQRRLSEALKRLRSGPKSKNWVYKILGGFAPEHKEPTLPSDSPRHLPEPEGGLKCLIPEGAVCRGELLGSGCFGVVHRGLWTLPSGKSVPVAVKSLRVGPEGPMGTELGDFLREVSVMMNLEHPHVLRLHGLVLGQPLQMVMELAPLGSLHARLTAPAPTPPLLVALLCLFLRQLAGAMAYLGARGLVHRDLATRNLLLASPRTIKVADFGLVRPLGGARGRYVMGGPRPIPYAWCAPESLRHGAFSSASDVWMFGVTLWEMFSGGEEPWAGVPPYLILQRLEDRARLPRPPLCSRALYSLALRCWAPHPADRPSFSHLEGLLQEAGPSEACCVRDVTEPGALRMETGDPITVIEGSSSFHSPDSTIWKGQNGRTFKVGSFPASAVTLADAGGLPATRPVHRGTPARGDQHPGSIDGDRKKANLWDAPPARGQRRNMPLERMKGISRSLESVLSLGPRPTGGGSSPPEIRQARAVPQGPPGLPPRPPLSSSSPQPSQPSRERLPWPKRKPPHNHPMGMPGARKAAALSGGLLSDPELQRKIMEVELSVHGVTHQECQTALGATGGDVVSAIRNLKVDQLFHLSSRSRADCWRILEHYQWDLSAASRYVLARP
The experiment can be described thus: Inhibition of TNK1 in human HeLa cells lysate at 10 uM pre incubated for 15 mins followed by ADP acyl phosphate probe addition and measured after 10 mins by LC-MS/MS analysis relative to control. The experiment is classed as subcellular. The conditions noted are these: time 25.0 min.

The target of another experiment is Activated CDC42 kinase 1 (Homo sapiens, UniProt Q07912). The experiment can be described thus: Inhibition of ACK1 in human HeLa cells lysate at 2 uM pre incubated for 15 mins followed by ADP acyl phosphate probe addition and measured after 10 mins by LC-MS/MS analysis relative to control. The experiment is classed as subcellular. The conditions noted are these: time 25.0 min. Summed up:
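HeLa cell lysates (5 mg/mL total protein) were preincubated with inhibitor at 0, 0.8, 2, 10 or 50 μM for 15 min. ATP or ADP acylphosphate probe was then added (5 μM final) for 10 min, and reactions were stopped with urea. Up to four fragment ions per kinase probe-peptide were quantified by targeted MS. % inhibition was taken relative to untreated lysate. Run in duplicate.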

Experiment [7] addresses T2, Phosphatidylinositol 5-phosphate 4-kinase type-2 gamma (Homo sapiens) (UniProt Q8TBX8).
T2 sequence (whole entry): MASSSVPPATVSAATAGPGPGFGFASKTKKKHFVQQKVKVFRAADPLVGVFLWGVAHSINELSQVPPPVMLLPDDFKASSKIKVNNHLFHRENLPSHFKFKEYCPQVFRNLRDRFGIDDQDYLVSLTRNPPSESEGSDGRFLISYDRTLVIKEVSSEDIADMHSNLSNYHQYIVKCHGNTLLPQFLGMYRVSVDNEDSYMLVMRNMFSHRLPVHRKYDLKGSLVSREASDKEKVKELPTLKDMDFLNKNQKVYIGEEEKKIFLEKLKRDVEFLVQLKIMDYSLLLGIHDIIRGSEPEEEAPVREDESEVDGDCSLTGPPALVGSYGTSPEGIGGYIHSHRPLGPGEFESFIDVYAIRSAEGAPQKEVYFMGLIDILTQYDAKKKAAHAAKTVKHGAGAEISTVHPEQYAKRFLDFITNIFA
As to the kind of experiment: Inhibition of PIP5K2C LIP1 site in human HeLa cells lysate at 10 uM pre incubated for 15 mins followed by ATP acyl phosphate probe addition and measured after 10 mins by LC-MS/MS analysis relative to control. The experiment is classed as subcellular. The conditions noted are these: time 25.0 min.

In experiment [8] the target is T3, Serine/threonine-protein kinase ULK3 (Homo sapiens) (UniProt Q6PHR2).
T3 sequence (whole entry): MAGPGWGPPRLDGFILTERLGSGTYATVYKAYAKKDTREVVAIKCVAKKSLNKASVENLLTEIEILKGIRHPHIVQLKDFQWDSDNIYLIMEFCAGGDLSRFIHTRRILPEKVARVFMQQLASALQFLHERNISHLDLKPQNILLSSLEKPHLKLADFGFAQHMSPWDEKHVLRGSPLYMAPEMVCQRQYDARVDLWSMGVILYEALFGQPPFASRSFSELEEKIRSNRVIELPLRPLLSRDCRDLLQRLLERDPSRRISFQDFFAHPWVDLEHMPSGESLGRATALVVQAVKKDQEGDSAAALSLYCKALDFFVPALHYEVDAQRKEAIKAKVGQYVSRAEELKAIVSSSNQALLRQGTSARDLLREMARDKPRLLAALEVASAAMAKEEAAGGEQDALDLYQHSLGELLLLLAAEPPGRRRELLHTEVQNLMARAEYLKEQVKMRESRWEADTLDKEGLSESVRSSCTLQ
The experiment can be described thus: Inhibition of ULK3 in human HeLa cells lysate at 2 uM pre incubated for 15 mins followed by ADP acyl phosphate probe addition and measured after 10 mins by LC-MS/MS analysis relative to control. In kind it is subcellular. The conditions noted are these: time 25.0 min.

Experiment [9] addresses Cyclin-dependent kinase 8/19 (Homo sapiens, UniProt P49336+Q9BWU1). As to the kind of experiment: Inhibition of CDK8/CDK11 in human HeLa cells lysate pre incubated for 15 mins followed by ATP acyl phosphate probe addition and measured after 10 mins by LC-MS/MS analysis. In kind it is subcellular. Summed up:
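KiNativ profiling in HeLa lysate (5 mg/mL total protein). Lysate incubated 15 min with inhibitor at 50, 10, 2, 0.8 or 0 μM. ATP or ADP acylphosphate probe then added (5 μM final) and reacted 10 min. Reaction stopped with urea and analysed by targeted MS, using up to four fragment ions per kinase peptide-probe conjugate. % inhibition taken against untreated lysate. Run in duplicate.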

The target of experiment [10] is Serine/threonine-protein kinase WNK1 (Homo sapiens, UniProt Q9H4A3). As to the kind of experiment: Inhibition of Wnk1 in human HeLa cells lysate pre incubated for 15 mins followed by ATP acyl phosphate probe addition and measured after 10 mins by LC-MS/MS analysis. The experiment is classed as subcellular.
Serine/threonine-protein kinase WNK1, sequence (Q9H4A3 whole entry): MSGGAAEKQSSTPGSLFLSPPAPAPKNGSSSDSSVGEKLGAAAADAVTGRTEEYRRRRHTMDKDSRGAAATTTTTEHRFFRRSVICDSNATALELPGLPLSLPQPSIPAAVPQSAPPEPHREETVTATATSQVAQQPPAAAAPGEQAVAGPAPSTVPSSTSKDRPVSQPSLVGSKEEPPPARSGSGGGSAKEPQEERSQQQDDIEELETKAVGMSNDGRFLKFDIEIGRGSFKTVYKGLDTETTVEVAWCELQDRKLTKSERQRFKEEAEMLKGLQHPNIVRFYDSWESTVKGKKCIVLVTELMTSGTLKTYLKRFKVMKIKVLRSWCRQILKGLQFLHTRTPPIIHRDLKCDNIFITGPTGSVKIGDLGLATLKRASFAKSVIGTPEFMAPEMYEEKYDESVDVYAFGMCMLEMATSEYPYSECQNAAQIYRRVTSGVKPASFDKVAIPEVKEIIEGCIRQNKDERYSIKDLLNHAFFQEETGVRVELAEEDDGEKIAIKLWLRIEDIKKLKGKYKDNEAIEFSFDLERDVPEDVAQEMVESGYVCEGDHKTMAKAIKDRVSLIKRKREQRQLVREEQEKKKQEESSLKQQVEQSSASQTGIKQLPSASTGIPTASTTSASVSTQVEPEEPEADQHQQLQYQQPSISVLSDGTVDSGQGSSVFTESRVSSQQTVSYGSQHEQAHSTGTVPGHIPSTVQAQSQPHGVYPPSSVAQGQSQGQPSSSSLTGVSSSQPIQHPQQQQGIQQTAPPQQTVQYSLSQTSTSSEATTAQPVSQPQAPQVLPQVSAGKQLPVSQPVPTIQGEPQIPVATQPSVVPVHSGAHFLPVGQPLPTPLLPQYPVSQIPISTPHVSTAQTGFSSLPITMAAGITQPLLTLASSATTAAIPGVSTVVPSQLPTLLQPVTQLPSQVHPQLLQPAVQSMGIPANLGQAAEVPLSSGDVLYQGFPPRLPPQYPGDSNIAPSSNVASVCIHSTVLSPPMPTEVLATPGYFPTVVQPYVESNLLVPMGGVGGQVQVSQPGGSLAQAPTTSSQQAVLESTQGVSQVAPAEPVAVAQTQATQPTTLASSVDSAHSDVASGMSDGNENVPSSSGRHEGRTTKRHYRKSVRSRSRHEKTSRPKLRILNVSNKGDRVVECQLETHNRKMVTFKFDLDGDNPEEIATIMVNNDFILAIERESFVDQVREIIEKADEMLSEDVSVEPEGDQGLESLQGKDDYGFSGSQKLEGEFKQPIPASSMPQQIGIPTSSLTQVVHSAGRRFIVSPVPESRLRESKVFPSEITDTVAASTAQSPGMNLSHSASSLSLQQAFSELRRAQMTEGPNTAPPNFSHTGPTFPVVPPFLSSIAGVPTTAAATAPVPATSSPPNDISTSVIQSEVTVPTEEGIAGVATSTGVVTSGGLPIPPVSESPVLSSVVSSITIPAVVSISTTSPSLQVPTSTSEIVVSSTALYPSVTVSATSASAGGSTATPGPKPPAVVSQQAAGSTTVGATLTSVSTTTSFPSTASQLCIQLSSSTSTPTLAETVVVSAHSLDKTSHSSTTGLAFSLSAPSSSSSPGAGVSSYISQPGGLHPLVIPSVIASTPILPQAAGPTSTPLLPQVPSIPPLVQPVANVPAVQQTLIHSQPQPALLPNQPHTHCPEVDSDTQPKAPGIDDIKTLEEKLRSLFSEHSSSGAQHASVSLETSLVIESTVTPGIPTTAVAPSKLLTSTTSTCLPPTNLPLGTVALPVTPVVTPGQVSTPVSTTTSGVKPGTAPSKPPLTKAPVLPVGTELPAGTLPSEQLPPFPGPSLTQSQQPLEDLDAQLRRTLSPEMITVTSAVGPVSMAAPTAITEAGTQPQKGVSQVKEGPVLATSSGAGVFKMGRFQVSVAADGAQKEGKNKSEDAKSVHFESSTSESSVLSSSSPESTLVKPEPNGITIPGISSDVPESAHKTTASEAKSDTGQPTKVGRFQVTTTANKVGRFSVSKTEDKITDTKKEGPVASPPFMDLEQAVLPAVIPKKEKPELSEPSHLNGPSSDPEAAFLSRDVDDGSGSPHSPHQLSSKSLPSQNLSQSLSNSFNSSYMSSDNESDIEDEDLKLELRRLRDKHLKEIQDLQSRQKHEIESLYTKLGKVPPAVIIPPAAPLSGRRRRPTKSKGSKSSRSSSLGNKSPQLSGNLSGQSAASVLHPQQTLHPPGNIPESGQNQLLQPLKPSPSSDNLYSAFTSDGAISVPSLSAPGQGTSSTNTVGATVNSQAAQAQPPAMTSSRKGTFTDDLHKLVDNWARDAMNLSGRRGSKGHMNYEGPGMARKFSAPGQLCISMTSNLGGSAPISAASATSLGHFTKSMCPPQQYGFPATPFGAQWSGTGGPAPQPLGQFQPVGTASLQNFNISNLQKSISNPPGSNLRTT

Serine/threonine-protein kinase Nek1 (Homo sapiens), sequence (Q96PY6 whole entry): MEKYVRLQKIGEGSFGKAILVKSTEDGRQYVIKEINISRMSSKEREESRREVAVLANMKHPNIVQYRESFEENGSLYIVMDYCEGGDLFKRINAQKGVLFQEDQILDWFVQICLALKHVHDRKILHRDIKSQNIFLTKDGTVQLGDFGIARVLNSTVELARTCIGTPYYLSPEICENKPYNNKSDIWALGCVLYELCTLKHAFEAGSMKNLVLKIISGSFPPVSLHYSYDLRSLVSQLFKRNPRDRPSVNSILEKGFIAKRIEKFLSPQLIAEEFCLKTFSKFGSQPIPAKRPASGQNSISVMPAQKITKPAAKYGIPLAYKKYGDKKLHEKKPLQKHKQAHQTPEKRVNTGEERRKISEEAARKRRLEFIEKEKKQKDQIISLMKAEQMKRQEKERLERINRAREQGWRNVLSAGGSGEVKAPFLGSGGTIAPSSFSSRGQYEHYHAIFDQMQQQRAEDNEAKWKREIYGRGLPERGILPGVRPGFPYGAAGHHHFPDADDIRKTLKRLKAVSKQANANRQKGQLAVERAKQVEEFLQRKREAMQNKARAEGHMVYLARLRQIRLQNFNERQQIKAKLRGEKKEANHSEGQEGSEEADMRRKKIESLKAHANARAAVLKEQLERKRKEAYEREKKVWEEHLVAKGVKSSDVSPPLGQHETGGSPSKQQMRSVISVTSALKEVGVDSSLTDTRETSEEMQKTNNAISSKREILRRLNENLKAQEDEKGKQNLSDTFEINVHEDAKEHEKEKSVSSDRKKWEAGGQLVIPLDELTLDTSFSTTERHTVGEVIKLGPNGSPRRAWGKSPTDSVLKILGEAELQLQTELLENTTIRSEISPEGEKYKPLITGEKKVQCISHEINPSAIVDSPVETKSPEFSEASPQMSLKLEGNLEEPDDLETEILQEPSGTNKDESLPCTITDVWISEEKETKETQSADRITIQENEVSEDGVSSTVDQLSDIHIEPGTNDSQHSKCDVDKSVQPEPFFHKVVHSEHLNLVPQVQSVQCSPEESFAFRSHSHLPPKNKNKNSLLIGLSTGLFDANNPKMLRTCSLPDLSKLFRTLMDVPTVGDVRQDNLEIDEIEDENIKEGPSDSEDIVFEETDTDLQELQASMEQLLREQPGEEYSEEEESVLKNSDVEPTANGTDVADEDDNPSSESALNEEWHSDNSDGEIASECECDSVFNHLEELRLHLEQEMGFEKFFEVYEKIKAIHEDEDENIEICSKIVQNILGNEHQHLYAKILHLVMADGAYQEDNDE
Activated CDC42 kinase 1, sequence (Q07912 whole entry, looked up, the tested form may be a part): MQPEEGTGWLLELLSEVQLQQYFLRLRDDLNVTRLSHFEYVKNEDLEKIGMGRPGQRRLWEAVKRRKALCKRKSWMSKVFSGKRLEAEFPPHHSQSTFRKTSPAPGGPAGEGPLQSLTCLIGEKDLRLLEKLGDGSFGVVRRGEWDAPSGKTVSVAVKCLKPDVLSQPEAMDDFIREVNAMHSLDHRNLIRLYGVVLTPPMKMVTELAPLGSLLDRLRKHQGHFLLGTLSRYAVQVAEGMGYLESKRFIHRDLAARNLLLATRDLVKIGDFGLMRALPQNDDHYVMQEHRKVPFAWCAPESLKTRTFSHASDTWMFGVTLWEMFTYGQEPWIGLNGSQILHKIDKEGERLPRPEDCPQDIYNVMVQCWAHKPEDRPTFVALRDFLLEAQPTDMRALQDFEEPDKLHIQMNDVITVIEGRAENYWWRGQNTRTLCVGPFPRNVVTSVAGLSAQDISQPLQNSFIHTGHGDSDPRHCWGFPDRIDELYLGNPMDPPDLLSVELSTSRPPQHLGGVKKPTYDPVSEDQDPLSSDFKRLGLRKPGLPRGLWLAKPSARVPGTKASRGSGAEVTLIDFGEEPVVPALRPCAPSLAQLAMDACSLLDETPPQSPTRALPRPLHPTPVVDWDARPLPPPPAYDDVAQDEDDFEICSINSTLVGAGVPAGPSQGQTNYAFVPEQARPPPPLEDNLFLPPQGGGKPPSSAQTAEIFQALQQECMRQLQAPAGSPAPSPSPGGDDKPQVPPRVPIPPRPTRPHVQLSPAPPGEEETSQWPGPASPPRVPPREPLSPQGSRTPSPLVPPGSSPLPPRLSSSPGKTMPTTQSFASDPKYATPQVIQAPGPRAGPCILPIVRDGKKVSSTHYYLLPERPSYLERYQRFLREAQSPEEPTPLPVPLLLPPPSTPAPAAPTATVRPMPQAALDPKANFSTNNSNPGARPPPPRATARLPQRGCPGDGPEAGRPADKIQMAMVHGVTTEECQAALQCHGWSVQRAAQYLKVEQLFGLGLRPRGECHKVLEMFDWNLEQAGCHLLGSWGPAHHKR
Dual specificity mitogen-activated protein kinase kinase 1, sequence (Q02750 whole entry): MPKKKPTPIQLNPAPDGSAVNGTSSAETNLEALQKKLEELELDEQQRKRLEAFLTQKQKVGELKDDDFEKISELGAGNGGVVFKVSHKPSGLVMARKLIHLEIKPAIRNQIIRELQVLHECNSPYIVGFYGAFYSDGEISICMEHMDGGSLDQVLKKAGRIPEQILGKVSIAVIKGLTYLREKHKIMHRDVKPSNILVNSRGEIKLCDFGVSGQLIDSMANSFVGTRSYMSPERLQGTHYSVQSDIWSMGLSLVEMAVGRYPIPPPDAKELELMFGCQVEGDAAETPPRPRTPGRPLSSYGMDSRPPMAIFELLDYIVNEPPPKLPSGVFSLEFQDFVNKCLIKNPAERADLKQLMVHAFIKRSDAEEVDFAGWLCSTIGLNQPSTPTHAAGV

The IC50 is the concentration needed to halve the response being measured. A lower IC50 goes with greater potency. As usually defined, the inhibition is the relative decrease from the control value, in per cent. Regarding `CCOc1cc(N2CCC(O)CC2)ccc1Nc1ncc2c(n1)N(C)c1ccccc1C(=O)N2C`, the IC50 in experiment [1] is 49 µM; in experiment [3] it was above 50 µM; in experiment [9], above 50 µM; in experiment [10], above 50 µM. The inhibition in [2] was 6.2%; in [5] it was 6.1%; in experiment [6], 46%; on Activated CDC42 kinase 1, 24.4%; in experiment [7], -1.3%; in experiment [8], 18.8%. Further, in [4], the inhibition at 2 µM is -4.6%.
